Measured values reported in the EternaBench riboswitch data.

Tested on: MS2 coat protein
Test: apparent Kd, MS2 coat protein; higher = weaker binding; RNA-MaP array; FMN 200 µM where present
Outline: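 Stalled E. coli RNA polymerase transcribed each design on Illumina sequencing-chip clusters. The clusters were titrated with SNAP-549-labelled MS2 coat protein, starting at 0.7 or 1.5 nM and doubling up to 3 µM, first without ligand and then with constant ligand, in 100 mM Tris-HCl pH 7.5, 80 mM KCl, 4 mM MgCl2, BSA, DTT, yeast tRNA and Tween-20. Green signal was normalised to red-channel RNA signal and to the control-cluster median Fmax. The apparent Kd is the median of filtered binding-curve fits made for each cluster.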

[1] = designed as: OFF switch for flavin mononucleotide, no ligand
[2] = ligand present: flavin mononucleotide, designed as: OFF switch for flavin mononucleotide
[3] = designed as: ON switch for flavin mononucleotide, no ligand
[4] = ligand present: flavin mononucleotide, designed as: ON switch for flavin mononucleotide

Sequence | apparent Kd [1] | apparent Kd [2] | apparent Kd [3] | apparent Kd [4]
GGUUGACAUGAGGAUCACCCAUGUGAGGAUAUCGGCUGGUACGUGUUGGCUGGCAUCUCGAGAAGGCACAUAGG | 170 nM | 58.4 nM | – | –
GGUUGGCGAGGAUAUACAUGAGGAUCACCCAUGUGGUCCUGUGGCUGGUCUUGACUUUGUAGAAGGCGCGGGUC | 49.7 nM | 55.3 nM | – | –
GGUUGUCAUAGUCAUCCUUUCCGUACAUGAGGAUCACCCAUGUAGGAUAUGCUGCUCUCGGUGUGGCAGAAGGGCGUGUGUCUU | 17.8 nM | 18.9 nM | – | –
GUAAAGUGAGGAUAUGGUAAAUUAAUUAUUUAGUAAUUAAUCCAGAAGGCACAUGAGGAUCACCCAUGUAAAUG | 30.7 nM | 51.4 nM | – | –
GUAAAUCAUGUAGGAUAUGCAUGGCGAAGCUACGCAGAAGGACAUGAGGAUCACCCAUGUGCUAGCUACCGAGUUCGGUGGCAA | 77.1 nM | 354 nM | – | –
GUAACUUAUGUCAGGAUAUUACACGCAUUGCGUGGUGAGAAGGGACAUGAGGAUCACCCAUGUCCGGAUGCGGG | 39.8 nM | 62.6 nM | – | –
GUAAGAAAUACAGGAUAUGUUAGUUUUAAGUGUAUUGGUUAUUACUUAAUUACAGAAGGGUAUUACAUGAGGAUCACCCAUGUA | – | – | 14.8 nM | 9.06 nM
GUACAUACAAAGUUACAUGAGGAUCACCCAUGUUUAUUGGGAAGAAGGGUAACAUUAUUAAAUAUAUAGGAUAUUUCACAAUUG | – | – | 546 nM | 283 nM
GUACUGUAGUGAGGAUAUACGAGAACGAUAGUUCGGCGAUCCAUAUAUACAUGAGGAUCACCCAUGUAGAAGGCACUUCAGUAC | 9.3 nM | 108 nM | – | –
GUAGAGUCAGGAUAUACAAGAUCGAAAGAUCGAAGAUUUAUACAUGAGGAUCACCCAUGUAGAAGGGACUCUAC | 14.4 nM | 16.9 nM | – | –
GUAGAGUCAGGAUAUACGAGAUCGAUAGAUCAAAGAUCCUUACAUGAGGAUCACCCAUGUAGAAGGGACUCUAC | 37.4 nM | 677 nM | – | –
GUAGCAAUCGGAGGAUAUGGGUUAUACAUGAGGAUCACCCAUGUUAAUUUACUAGAAGGCCGAUUGCUACAAGAGCGAAAGCUC | – | – | 10.8 nM | 5.7 nM
GUAGCAUAAUCAGGAUAUUCAGCGAAUAGAUUGACAUGAGGAUCACCCAUGUGGCGAAAGCCUAGGGAGAAGGGAUAAUGCUAC | – | – | 405 nM | 42.1 nM
GUAGCAUAAUUAGGAUAUUCAGCGAAUAGAUUGACAUGAGGAUCACCCAUGUGGCGAAAGCCUAGGGAGAAGGGAUAAUGCUAC | – | – | 254 nM | 120 nM
GUAGCAUACAGAGGAUAUCUAAACCGGAAACGGACAUGAGGAUCACCCAUGUGGCGAAAGCCUAGGGAGAAGGCUGAAUGCUAC | – | – | 13.2 nM | 11.8 nM
GUAGCAUACAGAGGAUAUUCAAAACCGCAAAGCGGACAUGAGGAUCACCCAUGUGGCGAAAGCCGGGAGAAGGCUGAAUGCUAC | – | – | 18.7 nM | 16.1 nM
GUAGCAUACCGAGGAUAUCUAACGACAAAGUCGACAUGAGGAUCACCCAUGUGGCGAAAGCCUUGGGAGAAGGCGGAAUGCUAC | – | – | 16.2 nM | 12.6 nM
GUAGCAUACCGAGGAUAUUCAACGACAAAGUCGACAUGAGGAUCACCCAUGUGGCGAAAGCCUUGGGAGAAGGCGGAAUGCUAC | – | – | 16.5 nM | 11.1 nM
GUAGCAUACCGAGGAUAUUCAUACCCGAAAGGGACAUGAGGAUCACCCAUGUGGCGAAAGCCUUGGGAGAAGGCGGAAUGCUAC | – | – | 580 nM | 24.4 nM
GUAGCAUACCGAGGAUAUUCAUAGCGGAAACGCACAUGAGGAUCACCCAUGUGGCGAAAGCCUUGGGAGAAGGCGGAAUGCUAC | – | – | 118 nM | 18.1 nM
GUAGCAUGCAGGCAGGAUAUUCAUAUUAAAACAUGAGGAUCACCCAUGUAGGCCAAAAGGCCUUGGGAGAAGGGCCACAUGCUAC | – | – | 636 nM | 45.7 nM
GUAGCAUUGACAGGAUAUCCAUAUCCGAAAGGGACAUGAGGAUCACCCAUGUCGCGAAAGCGGUGGGAGAAGGGUCUAUGCUAC | – | – | 5.03 nM | 4.38 nM
GUAGCUACUUUUAUACAUGAGGAUCACCCAUGUUACUUGGGUAAGGAUAUUGAUGUUAUGAUUAUCAAGAAGGUACUAUGCUAC | – | – | 136 nM | 30 nM
GUAGCUAUCGCAGGAUAUCCUCAGCGGAAACGCACAUGAGGAUCACCCAUGUAAAUAAAUAAUUUGGAGAAGGGCGAUAGCUAC | – | – | 323 nM | 26.8 nM
GUAGCUAUCGCAGGAUAUUCAUACCGGAAACGGACAUGAGGAUCACCCAUGUGGCGAAAGCCUUGGGAGAAGGCCGAUAGCUAC | – | – | 1160 nM | 789 nM
GUAGCUAUCGGAGGAUAUUCAUACCGGAAACGGACAUGAGGAUCACCCAUGUGCGGAAACGCUUGGGAGAAGGCCGAUAGCUAC | – | – | 247 nM | 19.4 nM
GUAGCUAUCGGAGGAUAUUCAUACCGGAAACGGACAUGAGGAUCACCCAUGUGGCGAAAGCAUUGGGAGAAGGCCGAUAGCUAC | – | – | 576 nM | 19.7 nM

Sequence | apparent Kd [1] | apparent Kd [2] | apparent Kd [3] | apparent Kd [4]
GUAGCUAUUAAAGGAUAUUCAUACCGGAAACGGACAUGAGGAUCACCCAUGUGGCGAAAGCCUUGGGAGAAGGUUAUUAGCUAC | – | – | 378 nM | 15.6 nM
GUAGCUUCAUUUAUACAUGAGGAUCACCCAUGUUACAUGGGUAAGGAUAUUGAUGUUAUGAUUAUCAAGAAGGUACUAUGCUAC | – | – | 663 nM | 39.6 nM
GUAGUGUAUGUAGGAUAUGUGAAGGAAACAUUUACAGAAGGACAUGAGGAUCACCCAUGUAUUUCAGUCACCAAUGUGACUGAU | 24.7 nM | 43.4 nM | – | –
GUAUAUAUUACAUGAGGAUCACCCAUGUCAGAACGGGUAAUCAGAAGGUAUUAUUAGAGAAAGAGUAAGGAUAUGAUUAUAUAC | – | – | 622 nM | 181 nM
GUAUAUCACUAAGGAUAUCUGUAAUAUGUUGAAACAUGAGGAUCACCCAUGUUCAUGUAUUUAUAGGAGAAGGUAGAGAUAUAC | – | – | 4.34 nM | 4.15 nM
GUAUAUCACUUAGGAUAUCUAUAAUUUAUUGAAACAUGAGGAUCACCCAUGUUCAUAAAUUUAUAGGAGAAGGGAGUGAUAUAC | – | – | 4.22 nM | 4.37 nM
GUAUCUUACCAAGGAUAUUUAAGAUUAGUGUAGACAUGAGGAUCACCCAUGUGGCCUUAGUCACGGGAGAAGGUGGUUUGAUAC | – | – | 312 nM | 70.9 nM
GUAUCUUAUGAGAAGGCGAUCAUGAAACAUGAUCGAGGAUAUCAUGAAAACAUGAGGAUCACCCAUGUAUGGGUAUUAUGGUAC | – | – | 63.5 nM | 43.7 nM
GUAUGAGCGAUAGGAUAUACUGAGAUUGAAUGGGUAGAAGGAUCUCUUGUGAGGAAGACAUGAGGAUCACCCAUGUCACGGGCC | – | – | 100 nM | 175 nM
GUAUUGUGAGGAUAUCCAAUAUAUGACAUGAGGAUCACCCAUGUUUCCACUCGUACCUCCGGAGAAGGCACAGUUU | 28.3 nM | 24.3 nM | – | –
GUCAAGCUAGGAUAUACAUGAGGAUCACCCAUGUUAUCCUCGUGGGCAGUUUCUUCAUGUAGAAGGAGCAAAGG | 38 nM | 16.6 nM | – | –
GUCAAGUGAGGAUAUGAUUGUACAACAGACUAGCGUCUGCAUCAGAAGGCACAUGAGGAUCACCCAUGUUUGUC | 19.6 nM | 16.2 nM | – | –
GUCACGAAUGUAGGAUAUCGAGUGGAAUACACUCGAGAAGGACAUGAGGAUCACCCAUGUCAAAUGAAAGAUAAUAAACGUGAC | 14.6 nM | 18.8 nM | – | –
GUCACGAAUGUAGGAUAUCGAGUGGAUAACACUCGAGAAGGACAUGAGGAUCACCCAUGUAAAAUGAAAGAUAAUAAACGUGAC | 17.6 nM | 50.5 nM | – | –
GUCACGUCAGGAUAUCUGAUGUCUAACUUCGGUUAGACAUCAGAGAAGGGACAUGAGGAUCACCCAUGUGACAG | 140 nM | 275 nM | – | –
GUCAGCUCCUGAGGAUAUACAACACUGCUUCGGCAGUGUAUUAAGAUCACAUGAGGAUCACCCAUGUAGAAGGCACGAGCUGAU | 12.1 nM | 156 nM | – | –
GUCAGCUCGUGAGGAUAUACAACACUGAUUCGGCAGUGUAUUAAGAUCACAUGAGGAUCACCCAUGUAGAAGGCACGAGCUGAU | 17.2 nM | 275 nM | – | –
GUCAGCUCGUGAGGAUAUACAACACUGCUUCCGCAGUGUAUUAAGAUCACAUGAGGAUCACCCAUGUAGAAGGCACGAGCUGAU | 13.7 nM | 222 nM | – | –
GUCAGCUCGUGAGGAUAUACAACACUGCUUCGACAGUGUAUUAAGAUCACAUGAGGAUCACCCAUGUAGAAGGCACGAGCUGAU | 13.6 nM | 211 nM | – | –
GUCAGCUCGUGAGGAUAUACAACACUGCUUCGGCAGUGGAUUAAGAUCACAUGAGGAUCACCCAUGUAGAAGGCACGAGCUGAU | 16.2 nM | 423 nM | – | –
GUCAGCUCGUGAGGAUAUACAUCACUGCUUCGGCAGUGUAUUAAAAUAACAUGAGGAUCACCCAUGUAGAAGGCACGAGCUGAU | 4.69 nM | 5.51 nM | – | –
GUCAGCUCGUGAGGAUAUACAUCACUGCUUCGGCAGUGUAUUAAGUUCACAUGAGGAUCACCCAUGUAGAAGGCACGAGCUGAU | 15.2 nM | 20.3 nM | – | –
GUCAGCUCGUGAGGAUAUACAUGUGCUGGAAACAGCACUAAUUAAUUCACAUGAGGAUCACCCAUGUAGAAGGCACGAGCUGAU | 16.2 nM | 17.8 nM | – | –
GUCAGCUCGUGAGGAUAUACAUGUGCUGGAAACAGCACUAUUGUGUUCACAUGAGGAUCACCCAUGUAGAAGGCACGAGCUGAU | 18.2 nM | 85.6 nM | – | –
GUCAGCUCGUGAGGAUAUACAUGUGCUGGAUACAGCACUAAUUAAUUCACAUGAGGAUCACCCAUGUAGAAGGCACGAGCUGAU | 16.1 nM | 18.8 nM | – | –
GUCAGCUCGUGAGGAUAUACAUGUGCUGGAUACAGCACUAUUAAGUUCACAUGAGGAUCACCCAUGUAGAAGGCACGAGCUGAU | 15.8 nM | 20.4 nM | – | –
GUCAGCUCGUUAGGAUAUACAACACUGCUUCGGCAGUGUAUUAAGAUCACAUGAGGAUCACCCAUGUAGAAGGCACGAGCUGAU | 8.16 nM | 29.5 nM | – | –
